Active and inactive are the calls of the source. The rule behind the calls is not given here.
Legend:
[1] = Cytotoxicity against human H12.1 cells after 96 hrs by SRB assay; format: functional, cell-based
Method in brief: (§1)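 Monolayer cultures in RPMI 1640 with 10% heat-inactivated FBS and streptomycin/penicillin, 37 °C, 5% CO₂. Cells seeded day 0 at densities giving exponential growth, exposed day 1 to 0.001–10 μM, SRB read day 5 (96 h exposure); surviving cells as percentage of untreated controls, IC₅₀ taken from dose–response curves. Three independent experiments for some compounds, two for others.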

[2] = Cytotoxicity against human 2102EP cells after 96 hrs by SRB assay; format: functional, cell-based; method in brief: as §1
[3] = Cytotoxicity against human 1411HP cells after 96 hrs by SRB assay; format: functional, cell-based; method in brief: as §1
[4] = system: HCT-8; assay: Cytotoxicity against human HCT8 cells after 96 hrs by SRB assay; format: functional, cell-based; conditions: HCT-8, 96 h; method in brief: as §1
[5] = system: HCT-116; assay: Cytotoxicity against human HCT116 cells after 96 hrs by SRB assay; format: functional, cell-based; conditions: HCT-116, 96 h; method in brief: as §1
[6] = system: HT-29; assay: Cytotoxicity against human HT-29 cells after 96 hrs by SRB assay; format: functional, cell-based; conditions: HT-29, 96 h; method in brief: as §1
[7] = system: DLD-1; assay: Cytotoxicity against human DLD1 cells after 96 hrs by SRB assay; format: functional, cell-based; conditions: DLD-1, 96 h; method in brief: as §1
[8] = system: SW480; assay: Cytotoxicity against human SW480 cells after 96 hrs by SRB assay; format: functional, cell-based; conditions: SW480, 96 h; method in brief: as §1
[9] = system: A549; assay: Cytotoxicity against human A549 cells after 96 hrs by SRB assay; format: functional, cell-based; conditions: A549, 96 h; method in brief: as §1
[10] = system: A-427; assay: Cytotoxicity against human A427 cells after 96 hrs by SRB assay; format: functional, cell-based; conditions: A-427, 96 h; method in brief: as §1
[11] = Cytotoxicity against human NCI-H322 cells after 96 hrs by SRB assay; format: functional, cell-based; conditions: NCI-H322, 96 h; method in brief: as §1
[12] = system: NCI-H358; assay: Cytotoxicity against human NCI-H358 cells after 96 hrs by SRB assay; format: functional, cell-based; conditions: NCI-H358, 96 h; method in brief: as §1
[13] = system: FaDu; assay: Cytotoxicity against human FADU cells after 96 hrs by SRB assay; format: functional, cell-based; method in brief: as §1
[14] = Cytotoxicity against human A253 cells after 96 hrs by SRB assay; format: functional, cell-based; conditions: A253, 96 h; method in brief: as §1
[15] = system: A-431; assay: Cytotoxicity against human A431 cells after 96 hrs by SRB assay; format: functional, cell-based; conditions: A-431, 96 h; method in brief: as §1
[16] = system: MCF7; assay: Cytotoxicity against human MCF7 cells after 96 hrs by SRB assay; format: functional, cell-based; conditions: MCF7, 96 h; method in brief: as §1
[17] = system: BT-474; assay: Cytotoxicity against human BT474 cells after 96 hrs by SRB assay; format: functional, cell-based; conditions: BT-474, 96 h; method in brief: as §1
[18] = system: A2780; assay: Cytotoxicity against human A2780 cells after 96 hrs by SRB assay; format: functional, cell-based; conditions: A2780, 96 h; method in brief: as §1
[19] = Cytotoxicity against human 518A2 cells after 96 hrs by SRB assay; format: functional, cell-based; conditions: 518A2, 96 h; method in brief: as §1
[20] = system: 8505C; assay: Cytotoxicity against human 8505C cells after 96 hrs by SRB assay; format: functional, cell-based; method in brief: as §1
[21] = system: SW-1736; assay: Cytotoxicity against human SW1736 cells after 96 hrs by SRB assay; format: functional, cell-based; conditions: SW-1736, 96 h; method in brief: as §1
[22] = system: A253 cell line; assay: Suppression of regrowth in human A253 cells at 10 nM treated for 96 hrs and measured over 10 days by SRB assay; format: functional, cell-based
Method in brief: (§2)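 SRB regrowth test: cells exposed 96 h to serial dilutions, chosen around IC₉₀, then fixed at once (day 0) or washed drug-free and grown in fresh medium for 2, 4, 6 or 10 days before SRB staining. Three independent experiments.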

[23] = system: A-431; assay: Suppression of regrowth in human A431 cells at 10 nM treated for 96 hrs and measured over 10 days by SRB assay; format: functional, cell-based; method in brief: as §2
[24] = system: A2780; assay: Suppression of regrowth in human A2780 cells at 10 nM treated for 96 hrs and measured over 10 days by SRB assay; format: functional, cell-based; method in brief: as §2
[25] = system: HL-60; assay: Induction of apoptosis in human HL60 cells at 10 uM after 15 hrs by TUNEL assay; format: functional
Method in brief: (§3)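 TUNEL with fluorescein-tagged nucleotides labelling 3'-OH DNA ends, on HL-60 and 518A2 cells exposed to 10 μM for 15 h. Apoptotic cells were counted as green fluorescent spots under fluorescence microscopy and related to total cell number.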

[26] = system: 518A2; assay: Induction of apoptosis in human 518A2 cells at 10 uM after 15 hrs by TUNEL assay; format: functional; method in brief: as §3
[27] = system: HL-60; assay: Induction of apoptosis in human HL60 cells assessed as processing of procaspase 9 to activated caspase 9 at 10 uM by Western blotting; format: functional, cell-based; conditions: TDE = time-dependent effect
Method in brief: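 HL-60 cells at 0.5 × 10⁶/mL, exposed to 10 μM (in 1% DMF/99% PBS) at 37 °C, sampled at 0, 3, 7, 24 and 30 h. Lysed in Tris/NaCl/Triton X-100 buffer pH 7.4, 60 μg protein on 12% SDS–PAGE, PVDF blot, anti-caspase-9 1:10,000, HRP secondary, chemiluminescence. Procaspase-9 (~46 kDa) and cleaved form (~35 kDa) followed.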

[28] = system: 518A2; assay: Induction of apoptosis in human 518A2 cells assessed as increase in cleaved/activated form of caspase 3 at 1 uM after 24 hrs by Western blot analysis; format: functional, cell-based
Method in brief: (§4)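 Cells treated 24 h at 1 μM, then rinsed in PBS and lysed in RIPA buffer with protease inhibitors. 40 μg protein per lane on SDS–PAGE, blotted to nitrocellulose, blocked in 5% milk/PBST, probed 2 h with mouse monoclonals against caspase-3, PARP and actin (loading control). HRP secondary, ECL detection, compared with untreated control.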

[29] = system: 518A2; assay: Induction of apoptosis in human 518A2 cells assessed as PARP cleavage at 1 uM after 24 hrs by Western blot analysis; format: functional, cell-based; method in brief: as §4
[30] = system: DLD-1; assay: Induction of apoptosis in human DLD1 cells assessed as increase in cleaved/activated form of caspase 3 at 1 uM after 24 hrs by Western blot analysis; format: functional, cell-based; method in brief: as §4
[31] = system: DLD-1; assay: Induction of apoptosis in human DLD1 cells assessed as PARP cleavage at 1 uM after 24 hrs by Western blot analysis; format: functional, cell-based; method in brief: as §4
[32] = Induction of apoptosis in human WW070327 cells assessed as increase in cleaved/activated form of caspase 3 at 1 uM after 24 hrs by Western blot analysis; format: cell-based; conditions: ww070327, 24 h; method in brief: as §4
[33] = Induction of apoptosis in human WW070327 cells assessed as PARP cleavage at 1 uM after 24 hrs by Western blot analysis; format: cell-based; conditions: ww070327, 24 h; method in brief: as §4
[34] = system: A2780; assay: Induction of apoptosis in human A2780 cells assessed as increase in cleaved/activated form of caspase 3 at 1 uM after 24 hrs by Western blot analysis; format: functional, cell-based; method in brief: as §4
[35] = system: A2780; assay: Induction of apoptosis in human A2780 cells assessed as PARP cleavage at 1 uM after 24 hrs by Western blot analysis; format: functional, cell-based; method in brief: as §4
[36] = Inhibition of tubulin polymerization at 3 uM; conditions: TDE = time-dependent effect
Method in brief: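 Commercial fluorescence-based tubulin polymerization kit, run as the manufacturer directs, compounds at 3 μM. Polymerization followed as RFU at excitation 360 nm, emission 465 nm. Three independent experiments.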

Activity [36]: tde
SMILES: COc1ccc(/C=C/C(=O)c2cc(OC)c(OC)c(OC)c2)cc1O
IC50 [1]: 0.0336 µM | IC50 [2]: 0.0314 µM | IC50 [3]: 0.142 µM | IC50 [4]: 0.056 µM | IC50 [5]: 0.0251 µM | IC50 [6]: 2.6 µM | IC50 [7]: 0.0323 µM | IC50 [8]: 0.102 µM | IC50 [9]: 0.0675 µM | IC50 [10]: 0.0512 µM | IC50 [11]: 0.039 µM | IC50 [12]: 0.0171 µM | IC50 [13]: 0.041 µM | IC50 [14]: 0.0228 µM | IC50 [15]: 0.015 µM | IC50 [16]: 0.0223 µM | IC50 [17]: 0.193 µM | IC50 [18]: 0.0156 µM | IC50 [19]: 0.0336 µM | IC50 [20]: 0.0497 µM | IC50 [21]: 0.0275 µM | Activity [22]: Active | Activity [23]: Active | Activity [24]: Active | Activity [25]: 40% | Activity [26]: 50% | Activity [27]: tde | Activity [28]: Active | Activity [29]: Active | Activity [30]: Active | Activity [31]: Active | Activity [32]: Not Active | Activity [33]: Not Active | Activity [34]: Active | Activity [35]: Active
